Assay results published in the M2OR odorant receptor database.
Substitutions are numbered along the chain they refer to.

Assays:
Settings in all cases: stereoisomer not certain
OR2W3 (Homo sapiens) = biological target: T1, OR2W3 (Homo sapiens) (UniProt Q7Z3T1)
T1 sequence (whole entry): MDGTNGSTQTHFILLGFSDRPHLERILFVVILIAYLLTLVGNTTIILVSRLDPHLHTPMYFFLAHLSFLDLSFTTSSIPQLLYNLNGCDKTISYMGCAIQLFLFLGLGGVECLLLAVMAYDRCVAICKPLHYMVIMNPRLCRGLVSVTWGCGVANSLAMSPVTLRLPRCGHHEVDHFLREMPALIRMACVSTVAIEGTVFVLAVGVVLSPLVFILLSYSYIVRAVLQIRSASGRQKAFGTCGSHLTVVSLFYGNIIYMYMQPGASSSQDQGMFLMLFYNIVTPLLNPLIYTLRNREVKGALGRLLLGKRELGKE
Outline: (§1)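 Whether a receptor–molecule pair is responsive (active) rests on the original authors' judgment that its measured signal was statistically different from baseline. Pairs without that judgment are non-responsive (inactive). Sources used varied assay methods, commonly transient luciferase assays in mammalian cell lines.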

OR2W5P (Homo sapiens) = biological target: T2, OR2W5P (Homo sapiens) (UniProt A6NFC9)
T2 sequence (whole entry): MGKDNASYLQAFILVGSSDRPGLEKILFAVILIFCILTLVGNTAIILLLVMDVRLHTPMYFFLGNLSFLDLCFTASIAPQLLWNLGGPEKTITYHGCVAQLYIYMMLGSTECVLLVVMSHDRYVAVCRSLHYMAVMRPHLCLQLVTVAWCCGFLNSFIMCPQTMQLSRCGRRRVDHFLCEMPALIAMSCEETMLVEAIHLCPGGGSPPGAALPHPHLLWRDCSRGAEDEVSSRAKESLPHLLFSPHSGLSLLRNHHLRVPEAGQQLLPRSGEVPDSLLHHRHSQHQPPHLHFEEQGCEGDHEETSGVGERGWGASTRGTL
Outline: as §1

OR2Y1 (Homo sapiens) = biological target: T3, OR2Y1 (Homo sapiens) (UniProt Q8NGV0)
T3 sequence (whole entry): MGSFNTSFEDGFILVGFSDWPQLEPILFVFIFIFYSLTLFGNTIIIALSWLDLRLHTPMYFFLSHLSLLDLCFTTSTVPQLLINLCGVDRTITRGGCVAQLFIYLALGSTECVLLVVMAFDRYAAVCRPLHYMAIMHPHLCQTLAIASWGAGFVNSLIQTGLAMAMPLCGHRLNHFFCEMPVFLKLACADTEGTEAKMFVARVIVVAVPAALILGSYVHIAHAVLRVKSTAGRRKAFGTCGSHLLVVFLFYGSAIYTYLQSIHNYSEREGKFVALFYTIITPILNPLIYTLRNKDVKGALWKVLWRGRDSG
Outline: as §1

OR2Y1 = test system: T4, OR2Y1
T4 sequence (whole entry): T3 sequence (whole entry) with V200L
Outline: as §1

OR2Z1 (Homo sapiens) = biological target: T5, OR2Z1 (Homo sapiens) (UniProt Q8NG97)
T5 sequence (whole entry): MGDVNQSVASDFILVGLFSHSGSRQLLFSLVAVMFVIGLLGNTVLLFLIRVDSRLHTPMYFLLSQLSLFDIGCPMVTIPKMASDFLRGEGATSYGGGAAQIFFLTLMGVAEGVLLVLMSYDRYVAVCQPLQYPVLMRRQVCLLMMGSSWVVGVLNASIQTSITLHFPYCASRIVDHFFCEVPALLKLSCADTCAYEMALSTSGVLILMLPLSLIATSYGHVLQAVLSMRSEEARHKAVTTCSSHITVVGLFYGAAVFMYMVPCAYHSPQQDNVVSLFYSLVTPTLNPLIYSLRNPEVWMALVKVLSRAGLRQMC
Outline: as §1

OR3A1 (Homo sapiens) = biological target: T6, OR3A1 (Homo sapiens) (UniProt P47881)
T6 sequence (whole entry): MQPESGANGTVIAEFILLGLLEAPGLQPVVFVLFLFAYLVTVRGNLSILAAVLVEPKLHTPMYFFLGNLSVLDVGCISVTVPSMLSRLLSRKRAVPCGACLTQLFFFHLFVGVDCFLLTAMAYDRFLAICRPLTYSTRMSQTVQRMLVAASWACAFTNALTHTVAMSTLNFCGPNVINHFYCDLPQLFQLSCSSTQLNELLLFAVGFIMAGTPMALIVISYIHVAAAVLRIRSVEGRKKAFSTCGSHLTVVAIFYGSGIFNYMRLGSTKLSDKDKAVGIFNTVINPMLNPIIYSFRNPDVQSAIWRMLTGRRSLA
Outline: as §1

OR3A1 = test system: T7, OR3A1
T7 sequence (whole entry): T6 sequence (whole entry) with R125Q
Outline: as §1

OR3A2 (Homo sapiens) = biological target: T8, OR3A2 (Homo sapiens) (UniProt P47893)
T8 sequence (whole entry): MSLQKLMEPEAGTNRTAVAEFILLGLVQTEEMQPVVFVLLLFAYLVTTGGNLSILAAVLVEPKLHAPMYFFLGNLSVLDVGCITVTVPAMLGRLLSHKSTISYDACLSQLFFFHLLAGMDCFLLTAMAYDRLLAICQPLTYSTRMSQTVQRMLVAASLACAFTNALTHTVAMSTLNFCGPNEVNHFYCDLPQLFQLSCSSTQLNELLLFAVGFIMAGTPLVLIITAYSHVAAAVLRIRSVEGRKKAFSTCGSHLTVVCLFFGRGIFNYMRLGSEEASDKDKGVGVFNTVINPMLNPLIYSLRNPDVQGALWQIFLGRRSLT
Outline: as §1

OR3A2 R317K = test system: T9, OR3A2 R317K
T9 sequence (whole entry): T8 sequence (whole entry) with R317K
Outline: as §1

OR3A3 (Homo sapiens) = biological target: T10, OR3A3 (Homo sapiens) (UniProt P47888)
T10 sequence (whole entry): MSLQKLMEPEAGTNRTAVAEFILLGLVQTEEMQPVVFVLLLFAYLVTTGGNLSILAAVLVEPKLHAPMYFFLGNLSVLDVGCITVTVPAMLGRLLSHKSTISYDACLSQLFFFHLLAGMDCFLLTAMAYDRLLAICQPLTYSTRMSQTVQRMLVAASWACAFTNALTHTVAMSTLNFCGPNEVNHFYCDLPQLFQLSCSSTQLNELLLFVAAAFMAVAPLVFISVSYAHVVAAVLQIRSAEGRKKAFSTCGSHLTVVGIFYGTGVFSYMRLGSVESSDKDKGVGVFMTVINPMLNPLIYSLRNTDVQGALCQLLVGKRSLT
Outline: as §1

OR3A3 T48I L132F = test system: T11, OR3A3 T48I L132F
T11 sequence (whole entry): T10 sequence (whole entry) with T48I, L132F
Outline: as §1

OR4A15 (Homo sapiens) = OR4A15 (Homo sapiens) (UniProt Q8NGL6)
OR4A15 (Homo sapiens), sequence (Q8NGL6 whole entry): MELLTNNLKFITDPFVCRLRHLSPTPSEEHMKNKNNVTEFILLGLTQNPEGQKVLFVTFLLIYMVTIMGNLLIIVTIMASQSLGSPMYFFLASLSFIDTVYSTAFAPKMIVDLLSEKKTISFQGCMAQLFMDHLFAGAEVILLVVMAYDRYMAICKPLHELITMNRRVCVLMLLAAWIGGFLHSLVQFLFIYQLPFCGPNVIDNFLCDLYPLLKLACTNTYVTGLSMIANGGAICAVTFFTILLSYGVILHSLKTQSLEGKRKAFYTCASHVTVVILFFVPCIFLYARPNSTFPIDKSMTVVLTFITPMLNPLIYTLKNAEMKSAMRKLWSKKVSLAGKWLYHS
Outline: as §1

OR4A16 (Homo sapiens) = biological target: T12, OR4A16 (Homo sapiens) (UniProt Q8NH70)
T12 sequence (whole entry): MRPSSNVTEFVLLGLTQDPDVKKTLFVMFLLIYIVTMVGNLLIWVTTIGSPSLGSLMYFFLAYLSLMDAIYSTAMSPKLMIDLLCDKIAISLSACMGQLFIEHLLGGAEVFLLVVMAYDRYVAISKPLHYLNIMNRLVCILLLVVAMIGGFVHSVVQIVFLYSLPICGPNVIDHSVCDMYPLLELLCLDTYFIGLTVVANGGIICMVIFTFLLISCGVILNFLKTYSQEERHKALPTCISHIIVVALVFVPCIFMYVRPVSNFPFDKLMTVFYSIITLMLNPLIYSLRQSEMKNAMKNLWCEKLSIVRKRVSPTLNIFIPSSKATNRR
Outline: as §1

OR4A47 (Homo sapiens) = biological target: T13, OR4A47 (Homo sapiens) (UniProt Q6IF82)
T13 sequence (whole entry): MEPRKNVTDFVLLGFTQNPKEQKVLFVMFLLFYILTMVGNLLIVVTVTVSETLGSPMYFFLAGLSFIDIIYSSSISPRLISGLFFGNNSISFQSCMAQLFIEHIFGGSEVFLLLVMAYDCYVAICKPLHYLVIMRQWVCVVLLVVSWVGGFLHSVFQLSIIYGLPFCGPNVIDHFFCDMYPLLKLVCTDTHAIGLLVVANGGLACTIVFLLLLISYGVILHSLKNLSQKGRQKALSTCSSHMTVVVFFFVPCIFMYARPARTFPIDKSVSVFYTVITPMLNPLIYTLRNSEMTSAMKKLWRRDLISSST
Outline: as §1

OR4A5 (Homo sapiens) = biological target: T14, OR4A5 (Homo sapiens) (UniProt Q8NH83)
T14 sequence (whole entry): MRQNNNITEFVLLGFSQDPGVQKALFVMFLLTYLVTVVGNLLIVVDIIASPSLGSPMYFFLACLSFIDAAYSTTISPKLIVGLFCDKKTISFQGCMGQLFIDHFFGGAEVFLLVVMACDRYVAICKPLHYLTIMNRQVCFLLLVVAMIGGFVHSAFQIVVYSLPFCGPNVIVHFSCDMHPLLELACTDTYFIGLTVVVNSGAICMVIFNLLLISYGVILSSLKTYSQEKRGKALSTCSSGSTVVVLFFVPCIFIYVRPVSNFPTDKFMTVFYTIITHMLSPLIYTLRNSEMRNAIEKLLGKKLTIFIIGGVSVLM
Outline: as §1

OR4B1 (Homo sapiens) = biological target: T15, OR4B1 (Homo sapiens) (UniProt Q8NGF8)
T15 sequence (whole entry): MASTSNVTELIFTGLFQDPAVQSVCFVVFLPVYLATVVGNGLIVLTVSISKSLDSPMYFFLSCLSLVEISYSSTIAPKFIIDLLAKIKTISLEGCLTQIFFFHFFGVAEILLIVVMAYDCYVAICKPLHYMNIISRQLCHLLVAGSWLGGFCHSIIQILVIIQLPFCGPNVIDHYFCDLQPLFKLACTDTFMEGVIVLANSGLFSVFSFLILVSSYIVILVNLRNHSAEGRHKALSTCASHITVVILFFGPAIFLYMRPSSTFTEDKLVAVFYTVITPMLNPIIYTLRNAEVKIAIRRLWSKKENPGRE
Outline: as §1

OR4C11 (Homo sapiens) = biological target: T16, OR4C11 (Homo sapiens) (UniProt Q6IEV9)
T16 sequence (whole entry): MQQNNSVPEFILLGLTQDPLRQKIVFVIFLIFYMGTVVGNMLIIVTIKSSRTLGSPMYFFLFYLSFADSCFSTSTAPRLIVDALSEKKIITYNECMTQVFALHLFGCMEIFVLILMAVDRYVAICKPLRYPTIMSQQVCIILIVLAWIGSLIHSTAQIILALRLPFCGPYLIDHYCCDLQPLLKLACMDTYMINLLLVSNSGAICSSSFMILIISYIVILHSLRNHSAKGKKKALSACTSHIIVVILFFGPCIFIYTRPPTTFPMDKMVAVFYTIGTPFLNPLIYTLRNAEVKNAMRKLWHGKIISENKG
Outline: as §1

OR4C12 (Homo sapiens) = OR4C12 (Homo sapiens) (UniProt Q96R67)
OR4C12 (Homo sapiens), sequence (Q96R67 whole entry): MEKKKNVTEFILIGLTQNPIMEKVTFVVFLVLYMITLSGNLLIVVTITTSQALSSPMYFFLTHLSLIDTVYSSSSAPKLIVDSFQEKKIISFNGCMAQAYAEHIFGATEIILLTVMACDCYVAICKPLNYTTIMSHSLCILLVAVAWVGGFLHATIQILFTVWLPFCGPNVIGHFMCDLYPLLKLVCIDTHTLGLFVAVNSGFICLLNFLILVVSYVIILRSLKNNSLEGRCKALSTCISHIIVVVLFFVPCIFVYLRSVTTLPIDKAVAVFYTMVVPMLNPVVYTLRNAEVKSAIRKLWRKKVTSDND
Outline: as §1

SMILES | odorant receptor agonist call (OR2W3 (Homo sapiens)) | odorant receptor agonist call (OR2W5P (Homo sapiens)) | odorant receptor agonist call (OR2Y1 (Homo sapiens)) | odorant receptor agonist call (OR2Y1) | odorant receptor agonist call (OR2Z1 (Homo sapiens)) | odorant receptor agonist call (OR3A1 (Homo sapiens)) | odorant receptor agonist call (OR3A1) | odorant receptor agonist call (OR3A2 (Homo sapiens)) | odorant receptor agonist call (OR3A2 R317K) | odorant receptor agonist call (OR3A3 (Homo sapiens)) | odorant receptor agonist call (OR3A3 T48I L132F) | odorant receptor agonist call (OR4A15 (Homo sapiens)) | odorant receptor agonist call (OR4A16 (Homo sapiens)) | odorant receptor agonist call (OR4A47 (Homo sapiens)) | odorant receptor agonist call (OR4A5 (Homo sapiens)) | odorant receptor agonist call (OR4B1 (Homo sapiens)) | odorant receptor agonist call (OR4C11 (Homo sapiens)) | odorant receptor agonist call (OR4C12 (Homo sapiens))
CCCCCCC=CCCC=O | inactive | inactive | inactive | inactive | inactive | inactive | inactive | inactive | inactive | inactive | inactive | inactive | inactive | inactive | inactive | inactive | inactive | inactive
CCCCCC1=C(C)CCC1=O | – | – | – | – | – | active | – | – | – | – | – | – | – | – | – | – | – | –
CC(CC=O)CCc1ccccc1 (configuration not stated) | – | – | – | – | – | active | – | – | – | – | – | – | – | – | – | – | – | –
CCC1OC(C)=C(O)C1=O (configuration not stated) | inactive | inactive | inactive | inactive | inactive | inactive | inactive | inactive | inactive | inactive | inactive | inactive | inactive | inactive | inactive | inactive | inactive | inactive
OCCc1ccccc1 | – | – | – | – | – | inactive | – | – | – | – | – | – | – | – | – | – | – | –
CCCC(S)CCOC(C)=O (configuration not stated) | inactive | inactive | inactive | inactive | inactive | inactive | inactive | inactive | inactive | inactive | inactive | inactive | inactive | inactive | inactive | inactive | inactive | inactive
